The test system of series [1] is HSV-1 (strain F). The series can be described thus: HSV-1 plaque reduction assay in Vero cells. The class given is cell-based. The settings on record: Human alphaherpesvirus 1, Vero.
Series [2] can be described thus: Stability in solution. In kind it is physicochemical. The settings on record: for conversion to ACV: water. In a few lines:
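Test compound was diluted from a freshly made stock into water and into methanol. Half was kept at room temperature and half in the autosampler at 4°C. Samples were injected every 15 min for 2 hr, then hourly, daily and weekly. Analysis was LC-MS/MS on a C18 column (ammonium formate pH 3 or water / methanol gradient, 30°C, ESI+, SRM). Guanine-analog formation was quantified against parent-nucleoside and acyclovir calibrations (10–1000 nM).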

Series [3] deals with herpes simplex virus (HSV). As to conditions: cited from earlier work.
Series [4] has as its system HCV subgenomic RNA replicon. In words: Anti-HCV activity in Huh-7 cells with HCV subgenomic RNA replicon system. The class given is cell-based. As to conditions: Hepatitis C virus, Huh-7, read-out: Anti-HCV activity Huh-7 cells EC50, Huh-7 cells, HCV replicon.

As to `Nc1nc2c(ncn2COCCO)c(=O)[nH]1` [ACV, acyclovir], in series [1] (read-out: Activity against HSV-1 EC50), the EC50 was found to be 75 nM. Moreover, in series [1] (read-out: Activity against HSV-1 EC90), the EC90 amounted to 700 nM.
Regarding `COc1ccc(-c2cn3c(O)c4ncn(COCCO)c4nc3n2)cc1` [Compound 3, 6-(4-MeOPh)-TACV], the “conversion to ACV” value in series [2] (after 3 weeks) is listed as 35%; in series [2] (after 4 days), 4%. Also, in series [3], the “activity against herpes simplex virus (HSV) compared with parent” value was “as active as their parent congeners”.
For `COc1ccc(-c2cn3c(=O)c4ncn([C@@H]5O[C@H](CO)[C@@H](O)[C@@]5(C)O)c4nc3[nH]2)cc1` [Compound 36, 3-(β-D-2-C-Methyl-ribofuranosyl)-3,9-dihydro-6-(4-methoxy-phenyl)-9-oxo-5H-imidazo-[1,2-a]purine], the “reversion to parent nucleoside (7 or 8)” value in series [2] (after 3 weeks) is on record as 30%. Also, in series [4], the EC50 was less than 10000 nM.
Regarding `COc1ccc(-c2cn3c(=O)c4ncn([C@H]5C[C@H](N=[N+]=[N-])[C@@H](CO)O5)c4nc3[nH]2)cc1` [Compound 32, 3-(3-Azido-2,3-dideoxy-β-D-erythro-pentofuranosyl)-3,9-dihydro-6-(4-methoxyphenyl)-9-oxo-5H-imidazo-[1,2-a]purine], the “reversion to parent nucleoside (7 or 8)” value in series [2] (after 3 weeks) came out at 60%.
For `C[C@@]1(O)[C@H](O)[C@@H](CO)O[C@H]1n1cnc2c(=O)n3cc(-c4cccs4)[nH]c3nc21` [Compound 39, 3-(β-D-2-C-Methyl-ribofuranosyl)-3,9-dihydro-6-(2-thienyl)-9-oxo-5H-imidazo-[1,2-a]purine], the “reversion to parent nucleoside (7 or 8)” value in series [2] (after 3 weeks) amounted to 60%. The EC50 in series [4] is less than 10000 nM.

The values are drawn from publication PMC3423956 (European journal of medicinal chemistry, 2009).
